From ChEMBL document CHEMBL4177574, “A novel class of Plasmodial ClpP protease inhibitors as potential antimalarial agents” (Bioorg Med Chem, 2017)
The source made the active and inactive calls. No cut-off for these calls is given here. Where a SMILES comes first, the peptide text is derived from it. The star is where a group is joined. Cbz = O=C(OCc1ccccc1)*; OBn = c1ccc(CO*)cc1

Tests used:
[1] = system: Plasmodium falciparum; test: Antimalarial activity against Plasmodium falciparum 3D7 assessed as inhibition of parasite growth incubated for 96 hrs in presence of 4% haematocrit by SYBR green dye based assay; format: functional, organism-based
In short: (§1)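 P. falciparum 3D7 in RPMI with 0.5% albumax at 4% haematocrit, sorbitol-synchronized, starting parasitaemia ~1%. Compound added at final 0–100 µM, with DMSO in control wells. Growth ran 96 h and was read by SYBR green DNA-dye fluorescence. Triplicate wells, experiment repeated twice; IC50 derived from these.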

[2] = Inhibition of recombinant Plasmodium falciparum ClpP expressed in Escherichia coli BL21(DE3) using Suc-LLVY-AMC substrate incubated for 3 to 6 hrs by fluorimetric assay
In short: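 The protease domain of PfClpP (aa 168–370) was His-tagged in pET28a, expressed in E. coli BL21(DE3) with 1 mM IPTG at 37 °C for 3–4 h, Ni-NTA purified and BCA quantified. Assay used 13 µM enzyme in 0.1 M sodium acetate pH 7.0 with 1.0 mM DTT and 50 µM Suc-LLVY-AMC final. AMC fluorescence (ex 355/em 460) was followed continuously for 3–6 h at RT; IC50 by curve fitting.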

[3] = system: Plasmodium falciparum; test: Antimalarial activity against Plasmodium falciparum 3D7 assessed as reduction in mature schizonts formation after 60 hrs post infection; format: functional, organism-based
[4] = system: Plasmodium falciparum; test: Inhibition of apicoplast development in ACP-GFP expressing Plasmodium falciparum D10 assessed as induction of round stump-like structures at 10 uM measured at 72 hrs post dose by DAPI dye based confocal laser-scanning microscopy; format: functional, organism-based
In short: (§2)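 D10 ACP-GFP parasites were grown like 3D7 with 100 nM pyrimethamine, and ring stages (8–10 hpi) were treated with compound. Parasites were sampled at 36/40 hpi and 72 hpi, DAPI-stained at 2 µg/mL final for 30 min at 37 °C, and imaged by confocal microscopy for apicoplast GFP morphology.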

[5] = system: Plasmodium falciparum; test: Effect on nuclear division in ACP-GFP expressing Plasmodium falciparum D10 apicoplast at 10 uM measured at 96 hrs post dose by DAPI dye based confocal laser-scanning microscopy; format: functional, organism-based
[6] = system: Plasmodium falciparum; test: Inhibition of apicoplast development in ACP-GFP expressing Plasmodium falciparum D10 at 10 uM measured during second cycle by DAPI dye based confocal laser-scanning microscopy; format: functional, organism-based; in short: as §2
[7] = system: Plasmodium falciparum; test: Inhibition of apicoplast growth in ACP-GFP expressing Plasmodium falciparum D10 at 10 uM measured during second cycle by DAPI dye based confocal laser-scanning microscopy; format: functional, organism-based; in short: as §2
[8] = system: Plasmodium falciparum; test: Inhibition of apicoplast development in ACP-GFP expressing Plasmodium falciparum D10 assessed as induction of round stump-like structures at 10 uM measured at 90 to 96 hrs post dose by DAPI dye based confocal laser-scanning microscopy; format: functional, organism-based
[9] = system: Plasmodium falciparum; test: Effect on apicoplast development in ACP-GFP expressing Plasmodium falciparum D10 at 10 uM measured during first cycle by DAPI dye based confocal laser-scanning microscopy; format: functional, organism-based; in short: as §2
[10] = system: HeLa; test: Cytotoxic activity against human HeLa cells assessed as reduction in cell viability incubated for 48 hrs by MTT assay
[11] = Ratio of IC50 for inhibition of recombinant Plasmodium falciparum ClpP expressed in Escherichia coli BL21(DE3) to IC50 for antimalarial activity against Plasmodium falciparum 3D7
[12] = system: Plasmodium falciparum; test: Antimalarial activity against Plasmodium falciparum 3D7 assessed as inhibition of parasite growth at 100 uM incubated for 96 hrs in presence of 4% haematocrit by SYBR green dye based assay; format: functional, organism-based; in short: as §1
[13] = Plasmodium falciparum, 3D7, 96 h, read-out: IC50

SMILES	IC50 [1]	IC50 [2] [µM]	Ki [2]	IC50 [1, 13] [µM]	Ki ([2]; read-out: Ki) [µM]	other results
CC(C)C1Cc2c(sc3nc(SCC(=O)NCc4ccccc4)n(CCc4ccccc4)c(=O)c23)CO1 (stereo unspecified)	Not Active	> 100	Not Active	–	–	–
O=C(NCCCc1ccccc1)c1cnc(SCCN2CCOCC2)[nH]c1=O	–	44	–	22	18	–
CCc1nnc(NC(=O)CSc2nnc(-c3cc4ccccc4cc3O)n2CCOC)s1	–	30	–	27	12.1	–
O=C(CNC(=O)OCc1ccccc1)N[C@@H](CCC(=O)OCc1ccccc1)C(=O)OCc1ccccc1 (Cbz-Gly-Glu(OBn)-OBn)	Not Active	> 100	Not Active	–	–	–
COc1ccc(C(=O)CSc2nc(C)cc(SCC(=O)NNC(=O)Cc3ccccc3)n2)cc1	–	34.7	–	11.8	14.2	–
CC(CCc1ccccc1)NC(=O)CSc1nc2sc3c(c2c(=O)n1CCc1ccccc1)CC(C(C)C)OC3 (stereo unspecified)	–	23	–	25	9	–
Cc1cc(SCC(=O)NNC(=O)Cc2ccccc2)nc(SCC(=O)c2ccccc2)n1	–	26	–	75	11	–
O=C(NCCCc1ccccc1)c1cnc(SCCN2CCOCC2)n(Cc2ccccc2)c1=O	–	10.5	–	9	2.3	Activity [3]: Active; Activity [4]: Active; Activity [5]: inactive; inhibition [6]: Active; growth inhibition (GI) [7]: Active; Activity [8]: Active; Activity [9]: inactive; IC50 [10]: > 5 mM
CCN(CC)c1ccc(C(=O)CSc2ncc(C(=O)NCCCc3ccccc3)c(=O)n2Cc2ccccc2)cc1	–	> 100	Not Active	9.2	–	–
CCCOc1ccc(-c2nn(-c3ccccc3)cc2/C=C2\SC(=S)N(CCc3ccccc3)C2=O)cc1F	Not Active	> 100	Not Active	–	–	–
O=C(CSc1ncc(C(=O)NCCCc2ccccc2)c(=O)n1Cc1ccccc1)c1ccc(O)cc1	–	53	–	9.2	21.6	–
O=C(NCCCc1ccccc1)c1cnc(SCC(=O)N2CCOCC2)n(Cc2ccccc2)c1=O	–	46	–	11.7	18.8	–
CCCCOc1ccc(-c2nn(-c3ccccc3)cc2/C=C(\C#N)C(=O)NCc2ccco2)c(C)c1	Not Active	> 100	Not Active	–	–	–
COc1cccc(NC(=O)CSc2nc3sc4c(c3c(=O)n2CCc2ccccc2)CC(C(C)C)OC4)c1 (stereo unspecified)	Not Active	> 100	Not Active	–	–	–
O=C(CSc1ncc(C(=O)NCCCc2ccccc2)c(=O)n1Cc1ccccc1)c1ccccc1	–	24	–	20	10	–
CCOC(=O)c1cnc(SCCN2CCOCC2)[nH]c1=O	Not Active	> 100	Not Active	–	–	–

SMILES	IC50 [1]	IC50 [2] [µM]	Ki [2]	IC50 [1, 13] [µM]	Ki ([2]; read-out: Ki) [µM]	other results
Cc1cc(SCC(=O)NNC(=O)Cc2ccccc2)nc(SCC(=O)N2CCOCC2)n1	–	28.8	–	17.3	11.8	–
N#Cc1ccc(C(=O)CSc2ncc(C(=O)NCCCc3ccccc3)c(=O)n2Cc2ccccc2)cc1	–	> 100	Not Active	13.7	–	–
CCCc1cc(=O)oc2cc(OCC(=O)N[C@@H](CSCc3ccccc3)C(=O)O)ccc12	Not Active	> 100	Not Active	–	–	–
O=C(CSc1nc(SCC(=O)NCc2ccco2)nc(SCC(=O)NCc2ccco2)n1)NCc1ccco1	Not Active	92	–	–	38	–
COc1ccc(C(=O)CSc2ncc(C(=O)NCCCc3ccccc3)c(=O)n2Cc2ccccc2)cc1	–	45	–	2.4	18	Ratio IC50 [11]: 20
CCOC(=O)CSc1ncc(C(=O)NCCCc2ccccc2)c(=O)n1Cc1ccccc1	–	58.3	–	15.9	23.8	–
Cc1cc(SCC(=O)NNC(=O)Cc2ccccc2)nc(SCC(=O)c2ccc(C#N)cc2)n1	–	37.4	–	12.4	15.3	–
COc1ccc(CNC(=O)C(=O)N/N=C/c2ccc(CNS(=O)(=O)c3ccc(Br)cc3)o2)cc1	Not Active	> 100	Not Active	–	–	–
O=C(O)c1cnc2n(c1=O)CC(c1ccccc1)=C(CN1CCOCC1)S2	–	> 100	Not Active	11	–	–
CCOC(=O)c1cnc(SCC(=O)NNC(=O)Cc2ccccc2)[nH]c1=O	–	42	–	82.5	17	–
O=C(COc1ccccc1)Nc1cc(NC(=O)COc2ccccc2)cc(C(=O)Nc2nccs2)c1	Not Active	88	–	–	36	–
CCc1ccc(CSc2ncc(Cl)c(C(=O)NCCC(=O)Nc3ccc(Cl)cc3)n2)cc1	Not Active	> 100	Not Active	–	–	–
O=C(CSc1ncc(C(=O)NCCCc2ccccc2)c(=O)n1Cc1ccccc1)NNC(=O)Cc1ccccc1	Not Active	72.6	–	–	29.5	inhibition [12]: inactive
CCN(CC)c1ccc(C(=O)CSc2nc(C)cc(SCC(=O)NNC(=O)Cc3ccccc3)n2)cc1	–	28.3	–	12.1	11.6	–
CCOC(=O)c1cnc(SCCN2CCOCC2)n(CC(=O)c2ccccc2)c1=O	–	40	–	19	16	–
Cc1cc(SCC(=O)NNC(=O)Cc2ccccc2)nc(SCCN2CCOCC2)n1	–	30.3	–	14.4	12.3	–
